From ChEMBL document CHEMBL1141286, “Benzochromenones from the marine crinoid Comantheria rotula inhibit hypoxia-inducible factor-1 (HIF-1) in cell-based reporter assays and differentially suppress the growth of certain tumor cell lines” (J Nat Prod, 2007)
Active and inactive are the calls of the source. The rule behind the calls is not given here.

Key:
[1] = system: SK-MEL-28; assay: Growth inhibition of human SK-MEL28 cells; format: functional; conditions: for CC50: read-out: Log LC50 (the source's name) (converted); for TGI: read-out: Log TGI (converted)
[2] = system: NCI-H226; assay: Growth inhibition of human NCI-H226 cells; format: functional; conditions: for CC50: read-out: Log LC50 (the source's name) (converted); for TGI: read-out: Log TGI (converted)
[3] = DPPH radical scavenging activity relative to Trolox; format: functional; set-up: concentration or dose not given beside the values
Method in brief: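 Compounds were made up as DMSO stocks and diluted in isopropanol to a final 10 μM. Each was mixed with DPPH in isopropanol at 10 μM or 30 μM DPPH, and absorbance was read at 515 nm. Scavenging was calculated as [1 − OD515(compound)/OD515(control)] × 100, then expressed as a percentage of Trolox activity. One experiment was run in triplicate.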

[4] = system: SNB-75; assay: Growth inhibition of human SNB75 cells; format: functional; conditions: for TGI: read-out: Log TGI (converted)
[5] = system: BT-549; assay: Growth inhibition of human BT549 cells; format: functional; conditions: for TGI: read-out: Log TGI (converted)
[6] = system: NCI-H322M; assay: Growth inhibition of human NCI-H322M cells; format: functional; conditions: for CC50: read-out: Log LC50 (the source's name) (converted); for TGI: read-out: Log TGI (converted)
[7] = system: RXF 393; assay: Growth inhibition of human RXF393 cells; format: functional; conditions: for TGI: read-out: Log TGI (converted)
[8] = system: SW-620; assay: Growth inhibition of human SW620 cells; format: functional; conditions: for CC50: read-out: Log LC50 (the source's name) (converted); for TGI: read-out: Log TGI (converted)
[9] = system: OVCAR-4; assay: Growth inhibition of human OVACAR4 cells; format: functional; conditions: for TGI: read-out: Log TGI (converted)
[10] = system: HCC 2998; assay: Growth inhibition of human HCC2998 cells; format: functional; conditions: for CC50: read-out: Log LC50 (the source's name) (converted); for TGI: read-out: Log TGI (converted)
[11] = system: UACC-62; assay: Growth inhibition of human UACC62 cells; format: functional; conditions: for TGI: read-out: Log TGI (converted)
[12] = system: NCI-H460; assay: Growth inhibition of human NCI-H460 cells; format: functional; conditions: for CC50: read-out: Log LC50 (the source's name) (converted); for TGI: read-out: Log TGI (converted)
[13] = system: LOX IMVI; assay: Growth inhibition of human LOXIMVI cells; format: functional; conditions: for TGI: read-out: Log TGI (converted)
[14] = system: K562; assay: Growth inhibition of human K562 cells; format: functional; conditions: for CC50: read-out: Log LC50 (the source's name) (converted); for TGI: read-out: Log TGI (converted)
[15] = Inhibition of 1,10-phenanthroline-induced HIF1 activation in PC3 cells by TK-luciferase assay; format: cell-based; conditions: Homo sapiens, PC-3
Method in brief: (§1)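 HIF-1 reporter (pHRE-TK-Luc) assays in transfected PC-3 or T47D cells; HIF-1 induced by hypoxia or by the hypoxia mimetic 1,10-phenanthroline (10 μM); compounds at half-log concentrations; luciferase activity measured; IC50 from experiments in triplicate.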

[16] = target: Hypoxia inducible factors; HIF-1-alpha, HIF-2-alpha (Homo sapiens, UniProt Q16665+Q99814); assay: Inhibition of HIF1 activation in human T47D cells by TK-luciferase assay; format: cell-based; method in brief: as §1
[17] = system: T47D; assay: Inhibition of 1,10-phenanthroline-induced VEGF protein secretion in human T47D cells at 10 uM after 16 hrs by ELISA; format: functional, cell-based
Method in brief: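 T47D cells stimulated with 1,10-phenanthroline, compound at 10 μM; secreted VEGF in conditioned media by ELISA, normalized to cell-lysate protein.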

[18] = system: SF-295; assay: Growth inhibition of human SF295 cells; format: functional; conditions: for TGI: read-out: Log TGI (converted)
[19] = system: MOLT-4; assay: Growth inhibition of human MOLT4 cells; format: functional; conditions: for CC50: read-out: Log LC50 (the source's name) (converted); for TGI: read-out: Log TGI (converted)
[20] = system: HCT-116; assay: Growth inhibition of human HCT116 cells; format: functional; conditions: for CC50: read-out: Log LC50 (the source's name) (converted); for TGI: read-out: Log TGI (converted)
[21] = Inhibition of luciferase
Method in brief: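 Purified recombinant firefly luciferase (QuantiLum, 46.8 μg mL−1) mixed with compound in passive lysis buffer containing BSA (1 mg mL−1); equal volume of luciferase substrate added, light output read; percentage inhibition relative to DMSO control; concentration-response curves up to 30 μM.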

[22] = system: RPMI-8226; assay: Growth inhibition of human RPMI8226 cells; format: functional
[23] = system: HOP-62; assay: Growth inhibition of human HOP62 cells; format: functional
[24] = read-out: Log LC50 (the source's name) (converted)

COc1cc(O)cc2cc3oc(C)cc(=O)c3c(O)c12
GI50 [1]: 24 µM | CC50 [1]: > 100 µM | TGI [1]: 63.1 µM | GI50 [2]: 22.4 µM | CC50 [2]: > 100 µM | TGI [2]: > 100 µM | Activity [3]: 40% | GI50 [4]: 46.8 µM | LC50 [4]: > 100 µM | TGI [4]: > 100 µM | GI50 [5]: 20.4 µM | LC50 [5]: > 100 µM | TGI [5]: > 100 µM | GI50 [6]: 26.9 µM | CC50 [6]: > 100 µM | TGI [6]: 95.5 µM | GI50 [7]: 20.4 µM | LC50 [7]: > 100 µM | TGI [7]: 53.7 µM | GI50 [8]: 0.295 µM | CC50 [8]: > 100 µM | TGI [8]: 17 µM | GI50 [9]: 45.7 µM | LC50 [9]: > 100 µM | TGI [9]: > 100 µM | GI50 [10]: 24.5 µM | CC50 [10]: > 100 µM | TGI [10]: 64.6 µM | GI50 [11]: 29.5 µM | LC50 (lethal concentration, 50% cell kill) [11]: > 100 µM | TGI [11]: > 100 µM | GI50 [12]: 19.1 µM | CC50 [12]: > 100 µM | TGI [12]: 50.1 µM | GI50 [13]: 18.2 µM | LC50 [13]: > 100 µM | TGI [13]: 52.5 µM | GI50 [14]: 14.8 µM | CC50 [14]: > 100 µM | TGI [14]: 49 µM | IC50 [15]: 2.5 µM | IC50 [16]: 3.4 µM | Activity [17]: inactive | GI50 [18]: 30.2 µM | LC50 [18]: > 100 µM | TGI [18]: > 100 µM | GI50 [19]: 17.8 µM | CC50 [19]: > 100 µM | TGI [19]: 51.3 µM | GI50 [20]: 14.5 µM | CC50 [20]: 63.1 µM | TGI [20]: 30.2 µM

CCCc1cc(=O)c2c(OC)c3c(OC)cc(O)c(Oc4c(O)cc(OC)c5c(OC)c6c(=O)cc(CCC)oc6cc45)c3cc2o1
GI50 [1]: 11.5 µM | CC50 [1]: 53.7 µM | TGI [1]: 24.5 µM | IC50 [21]: 2.4 µM | GI50 [2]: 16.2 µM | CC50 [2]: 79.4 µM | TGI [2]: 35.5 µM | Activity [3]: 40% | GI50 [4]: 2.95 µM | LC50 [4]: 30.2 µM | TGI [4]: 8.71 µM | GI50 [5]: 3.09 µM | LC50 [5]: 34.7 µM | TGI [5]: 11.2 µM | GI50 [6]: 13.5 µM | CC50 [6]: 55 µM | TGI [6]: 27.5 µM | GI50 [7]: 1.62 µM | LC50 [7]: 30.2 µM | TGI [7]: 5.62 µM | GI50 [8]: 11.5 µM | CC50 [8]: 61.7 µM | TGI [8]: 26.3 µM | GI50 [9]: 2.57 µM | LC50 [9]: 37.2 µM | TGI [9]: 8.51 µM | GI50 [10]: 13.5 µM | CC50 [10]: 56.2 µM | TGI [10]: 27.5 µM | GI50 [11]: 4.9 µM | LC50 (lethal concentration, 50% cell kill) [11]: 41.7 µM | TGI [11]: 17 µM | GI50 [12]: 10.7 µM | CC50 [12]: 89.1 µM | TGI [12]: 30.9 µM | GI50 [13]: 3.47 µM | LC50 [13]: 41.7 µM | TGI [13]: 11.5 µM | GI50 [22]: 4.9 µM | CC50 [22, 24]: 70.8 µM | TGI ([22]; read-out: Log TGI (converted)): 21.4 µM | GI50 [14]: 4.79 µM | CC50 [14]: 58.9 µM | TGI [14]: 14.8 µM | IC50 [15]: 3.9 µM | IC50 [16]: 7.3 µM | Activity [17]: inactive | GI50 [23]: 2.57 µM | CC50 [23, 24]: 28.2 µM | TGI ([23]; read-out: Log TGI (converted)): 8.13 µM | GI50 [18]: 5.13 µM | LC50 [18]: 50.1 µM | TGI [18]: 18.6 µM | GI50 [19]: 3.24 µM | CC50 [19]: 97.7 µM | TGI [19]: 11.5 µM | GI50 [20]: 3.39 µM | CC50 [20]: 34.7 µM | TGI [20]: 11.5 µM
